# This is a sample that favours compounds with a hit; in the whole collection about 4.2% have one here.
# TAAR1 ag: human TAAR1 agonists, primary screen, Fluo-8 calcium fluorescence, CHO RD-HGA16 cells; Trace amine-associated receptor 1 (Homo sapiens), Q96RJ0; vehicle wells 0%, saturating PEA agonist 100%; activation, % at 3 µM; 0.99% of 360,000 active; AID 624467, 2012;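 active = activation above the mean activation of all test compounds in the run plus 3 SD, cut at about 38% in these data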
# Target sequence (Q96RJ0 whole entry, looked up): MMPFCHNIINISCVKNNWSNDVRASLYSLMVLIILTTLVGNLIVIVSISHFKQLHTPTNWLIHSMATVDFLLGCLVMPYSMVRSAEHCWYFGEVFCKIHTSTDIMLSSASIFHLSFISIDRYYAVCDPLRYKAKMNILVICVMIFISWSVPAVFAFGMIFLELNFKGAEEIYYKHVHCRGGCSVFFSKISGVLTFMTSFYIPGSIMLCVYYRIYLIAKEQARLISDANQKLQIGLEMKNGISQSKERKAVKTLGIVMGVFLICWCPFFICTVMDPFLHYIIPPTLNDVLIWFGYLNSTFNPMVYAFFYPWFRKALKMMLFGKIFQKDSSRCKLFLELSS
#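 Test system: RD-HGA16 (CHO) cells co-expressing Gα16 and hTAAR1 / Benchmarks: DMSO vehicle as 0%, PEA at EC100 as 100% / Repeats: no replicates (n 1) / Measure: % activation from peak over basal fluorescence ratio, DMSO-to-PEA scaled / Timing: 17-24 h plating, Fluo-8 75 min 37 °C, 30 min RT / Technique: kinetic Fluo-8 calcium fluorescence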
# OX1R antag-1: antagonists of human orexin 1 receptor (OX1R); 1.8% of 330,000 active; OX1R-expressing cells, FRET antagonist read-out; inhibition, % at 6.6 µM; Orexin/Hypocretin receptor type 1 (Homo sapiens), O43613; in the data active = inhibition mostly above about 38%, no sharp cut-off; inactive = mostly below about 40%
# OX1R antag-2: OX1R (HCRTR1) antagonists, primary screen, fluorescence, CHO/OX1R cells, Fluo-8 calcium, orexin A. Orexin/Hypocretin receptor type 1 (Homo sapiens), O43613. Fluo-8 calcium fluorescence. 0.43% of 330,000 active. inhibition, % at 5 µM. AID 434989, 2010;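 active = inhibition above its plate's threshold, mean inhibition of all tested compounds on the plate plus 3 SD, cut at about 37% in these data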
# GalR3 antag: GalR3 antagonists in HEK293 cells, primary screen, cell-based, fluorescence readout; Galanin receptor type 3 (Homo sapiens), O60755; HEK293 GalR3-CNG cAMP membrane potential fluorescence; galR3 body fused to GalR1 C-terminus; inhibition, % at 3 µM; 0.44% of 360,000 active; AID 651719, 2012;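 active = inhibition above the screen-wide average plus 3 SD, cut at about 13% in these data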;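 also: forskolin and galanin both at EC90 stimulate the cells; cAMP rise reported by CNG channel membrane potential dye signal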
# Target sequence (O60755 1-299 limits assumed): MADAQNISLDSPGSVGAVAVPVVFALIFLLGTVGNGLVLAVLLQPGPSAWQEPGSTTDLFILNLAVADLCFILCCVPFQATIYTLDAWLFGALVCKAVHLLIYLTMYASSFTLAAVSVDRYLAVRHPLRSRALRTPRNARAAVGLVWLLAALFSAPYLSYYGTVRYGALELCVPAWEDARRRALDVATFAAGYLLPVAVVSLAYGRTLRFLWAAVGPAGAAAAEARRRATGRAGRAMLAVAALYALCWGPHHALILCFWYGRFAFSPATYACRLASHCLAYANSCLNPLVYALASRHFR
# CHO parental Ca: ATP-evoked calcium signal inhibitors, parental CHO, primary screen, counter-screen for OX1R antagonist project, cell-based, fluorescence, Fluo-8 calcium dye | parental CHO-K1, ATP-induced calcium, Fluo-8 fluorescence | inhibition, % at 5.6 µM | 0.63% of 330,000 active | AID 463079, 2010;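 active = inhibition above that plate's mean sample inhibition plus 3 SD, cut at about 26% in these data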
#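 Assay system – parental CHO cells · Reagent – ATP stimulus · Detection – intracellular calcium via Fluo-8 no-wash fluorescent dye · Evaluation – percent inhibition of ATP-evoked calcium rise, normalized to controls · Controls – ATP wells versus no-ATP DMSO wells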
# TAAR1 antag: human TAAR1 antagonists, primary screen, Fluo-8 calcium fluorescence, CHO RD-HGA16 cells. Trace amine-associated receptor 1 (Homo sapiens), Q96RJ0. antagonist. inhibition, % at 3 µM. 1.5% of 360,000 active. AID 624466, 2012;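 active = inhibition above a per-plate cutoff, the mean inhibition of test compounds on that plate plus 3 SD, cut at about 49% in these data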
#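 Test system: CHO RD-HGA16 cells bearing hTAAR1 | Reagent: β-PEA, EC80 | Compound dosing: 3 µM, single point | Schedule: Dye loading 75 min at 37 °C, then 30 min room temperature | Signal: Calcium fluorescence with Fluo-8 | Evaluation: Percent inhibition of PEA-evoked calcium signal, max/basal emission ratio | Control set: DMSO-only wells and EC80 β-PEA-stimulated wells | Repeats: Singlicate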
# OX1R Ca confirm: OX1R (HCRTR1) antagonists, confirmation, fluorescence, CHO/OX1R cells, Fluo-8 calcium, orexin A; shares compounds with OX1R antag-2; 38% of 1,100 active; inhibition, % at 5 µM; orexin A calcium Fluo-8 fluorescence; in the data active = inhibition above about 29%
# CHO Ca counter: ATP-evoked calcium inhibition in parental CHO, counter-screen for OX1R antagonist project, cell-based, fluorescence, CHO-K1, triplicate; inhibition, % at 5.6 µM; 9.3% of 1,100 active; ATP-induced calcium, Fluo-8 fluorescence; shares compounds with OX1R antag-2;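 active = inhibition above a per-plate limit, the mean inhibition of that plate's test compounds plus 3 SD, cut at about 25% in these data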
# Numbers stand for hits; n = inactive; x = no result given.
SMILES,TAAR1 ag,OX1R antag-1,OX1R antag-2,GalR3 antag,CHO parental Ca,TAAR1 antag,others
N#Cc1c(/N=C/c2c(O)n(Cc3ccco3)c(=O)[nH]c2=O)sc2c1CCCC2,n,n,n,n,n,n,
CCOC(=O)C1=C(N)Oc2c(c(=O)oc3ccccc23)C12C(=O)N(C)c1ccccc12 (stereo unspecified),n,n,n,n,n,n,
O=c1[nH]c(O)c(N=Nc2ccc(SC(F)F)cc2)c(=O)[nH]1,n,42,n,n,n,n,
COc1cc(NC(=O)CN2C3CCC2CC(O)(c2cccnc2)C3)cc(OC)c1 (stereo unspecified),n,n,n,n,n,n,
CC(Cc1ccccc1)NC(=O)Cc1ccc([N+](=O)[O-])cc1 (stereo unspecified),n,n,n,n,n,n,
NNc1n[nH]c(=S)n1N,n,61,n,n,n,n,
COc1ccc(C(CC(=O)N2CCC3(CC2)OCCO3)NS(=O)(=O)c2ccc(OC)cc2)cc1 (stereo unspecified),n,n,n,n,n,n,
O=C(O)c1cccc2nc3ccccc3nc12,n,48,n,n,n,n,
CN[C@H](C)[C@H](O)c1ccccc1,x,n,n,x,n,x,
CC(=O)Nc1ccccc1C(=O)OCC(=O)c1ccc2ccccc2c1,n,n,44,n,n,n,OX1R Ca confirm=32;CHO Ca counter=n
CCCCCCCCn1sccc1=O,n,n,37,n,n,n,OX1R Ca confirm=36;CHO Ca counter=n
CC(=O)N1CCN(c2ccc([N+](=O)[O-])cc2C=C2C(=O)NC(=O)NC2=O)CC1,n,64,n,n,n,n,
O=C(c1ccc(N2CC3CC(C2)c2cccc(=O)n2C3)c([N+](=O)[O-])c1)N1CCCCC1 (stereo unspecified),n,n,n,n,n,n,
COc1cc(/C=C/c2nc3ccccc3c(=O)n2-c2ccc(O)cc2)ccc1O,n,n,n,n,n,67,
CC(C)OP(=O)(Oc1ccc(C(O)C(Cl)(Cl)Cl)cc1)OC(C)C (stereo unspecified),n,59,n,n,n,n,
C=CCC1(CN2CCCC2=O)C(=O)NC(=O)NC1=O,x,n,n,x,n,x,
Cn1cc(/C=C2\C(=O)NC(=O)N(c3ccccc3)C2=O)c2ccccc21,n,n,54,n,n,n,OX1R Ca confirm=n;CHO Ca counter=n
Oc1c(Br)c(Br)c(Br)c(Br)c1Br,x,37,n,x,n,x,
O=C(C1CCCN(S(=O)(=O)c2cccc3nsnc23)C1)N1CCC2(CC1)OCCO2 (stereo unspecified),n,41,n,n,n,n,
COc1ccccc1N1CCN(Cc2cc(C)c(C)cc2O)CC1,n,n,n,n,n,n,
O=c1c2ccccc2nc(-c2ccccc2)n1-c1ccccc1,n,n,n,n,n,n,
COc1cc(C2c3cc4c(cc3CC3COC(=O)C32)OCO4)cc(OC)c1OC (stereo unspecified),n,n,n,n,n,n,
O=c1c2ccccc2[se]n1-c1ccccc1,41,n,n,n,47,n,
CCN(CC)C(=O)c1ccc(NC(=O)c2ccc(-n3cncn3)c([N+](=O)[O-])c2)cc1,n,64,n,n,n,n,
Clc1ccc(-c2nc3ccc(Cl)cn3c2CN2CCOCC2)cc1,n,n,n,n,n,n,
SMILES,TAAR1 ag,OX1R antag-1,OX1R antag-2,GalR3 antag,CHO parental Ca,TAAR1 antag,others
O=c1c2ccccc2nc(/C=C/c2ccc3c(c2)OCO3)n1-c1ccccc1,n,n,n,n,n,n,
N#Cc1c(Br)n(C2OC(CO)C(O)C2O)c2ncnc(N)c12 (stereo unspecified),n,x,x,n,x,n,
CC(C)(C)n1cccc1/C=C1\C(=O)NC(=O)N(c2ccccc2)C1=O,n,n,n,n,n,n,
CN1CC[C@@]2(C)c3cc(O)ccc3N(C)C2O1 (stereo partly specified),x,60,n,x,n,x,
O=C(N/N=C\C1C(=O)NC(=S)N(c2ccccc2)C1=O)c1ccc(O)cc1 (stereo unspecified),n,46,n,n,n,n,
Cc1c(N=Nc2c(O)n(-c3ccc(Br)cc3)c(=O)[nH]c2=O)c(=O)n(-c2ccccc2)n1C,n,66,n,n,n,n,
COc1ccc(-n2c(/C=C/c3ccc(O)c(O)c3)nc3ccccc3c2=O)cc1,n,n,n,n,n,50,
COc1ccc(-n2nnnc2C(CCSC)N2CCC3(CC2)C(=O)NCN3c2ccccc2)cc1 (stereo unspecified),n,x,x,n,x,51,
C[C@@H]1CC2C3CC=C4C[C@@H](O)CC[C@]4(C)C3CC[C@]2(C)[C@H]1O (stereo partly specified),n,n,n,n,n,n,
COc1cc(C2c3cc4c(c(O)c3CC3COC(=O)C32)OCO4)cc(OC)c1OC (stereo unspecified),n,x,x,n,x,50,
COC(=O)C1=C(c2ccc(C(C)=O)cc2)C[C@@H]2CC[C@H]1N2C(=O)NCc1ccc(F)cc1,n,n,n,n,n,n,
O=C(c1ccccc1)N1Cc2cc(Br)ccc2-n2nncc2C1,n,x,x,n,x,n,
O=C1c2cccc3cccc(c23)C(=O)N1/N=C/c1c(O)n(-c2ccccc2)c(=O)[nH]c1=O,n,61,n,n,n,n,
NC1=Nc2ccccc2Oc2ccccc21,40,n,n,n,n,n,
CCOc1ccc(-n2c(O)c(N=Nc3ccc([N+](=O)[O-])cc3)c(=O)[nH]c2=O)cc1,n,76,n,n,n,n,
O=c1[nH]c(=O)n(-c2ccccc2F)c(O)c1C=NCCC1=CCCCC1,n,n,n,n,n,n,
O=C1NCN(c2ccccc2)C12CCN(C(CCc1ccccc1)c1nnnn1Cc1ccccc1)CC2 (stereo unspecified),n,x,x,n,x,n,
O=C1NCN(c2ccccc2)C12CCN(C(c1nnnn1Cc1ccccc1)C1CC1)CC2 (stereo unspecified),n,x,x,n,x,n,
N#Cc1ccc2nc(-c3ccc(CN4CCC(n5c(=O)[nH]c6ccccc65)CC4)cc3)c(-c3ccccc3)nc2c1,n,x,x,n,x,61,
O=C(C1CCC(=O)N1Cc1ccc(F)cc1)N1CCC2(CC1)OCCO2 (stereo unspecified),n,n,n,n,n,n,

# From PubChem
